In ChEMBL document CHEMBL1153229, “The first synthetic agonists of FFA2: Discovery and SAR of phenylacetamides as allosteric modulators” (Bioorg Med Chem Lett, 2010):
Active and inactive are the calls of the source. The calls are words filed in the database; no cut-off is given here.

Experiments:
[1] = Mean residence time in Sprague-Dawley rat at 0.5 mg/kg, iv; format: ADME, organism-based; design: dose 0.5 mg/kg, route intravenous; conditions: in vivo
Procedure, shortened: (§1)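 Male Sprague-Dawley rats dosed 0.5 mg/kg iv.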

[2] = AUC in mouse at 5 mg/kg, po; format: ADME, organism-based; design: dose 5 mg/kg, route oral; conditions: plasma
[3] = target: Growth hormone secretagogue receptor type 1 (Homo sapiens) (UniProt Q92847); assay: Agonist activity at GHSR up to 30 uM; format: functional
Mus musculus [4] = assay: Reduction in plasma free fatty acid level in overnight fasted FFA2 knockout C57BL/6 mouse at 20 mg/kg, ip after 15 mins; format: functional, organism-based; design: dose 20 mg/kg
Procedure, shortened: (§2)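 Male-unspecified C57BL6 mice, wild type or FFA2 knockout, fasted overnight. Given compound or vehicle (10% dimethyl acetamide, 10% ethanol, 30% propylene glycol, 50% saline) ip at 10 ml/kg. Tail blood sampled before and 15 minutes after injection. Plasma FFA measured by enzymatic kit. Ten animals per group; t test.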

[5] = target: Free fatty acid receptor 1 (Homo sapiens) (UniProt O14842); assay: Agonist activity at FFA1 receptor up to 30 uM; format: functional
Mus musculus [6] = assay: Reduction in plasma free fatty acid level in overnight fasted wild type C57BL/6 mouse at 3 mg/kg, ip after 15 mins; format: functional, organism-based; design: dose 3 mg/kg; procedure, shortened: as §2
[7] = target: T1, Free fatty acid receptor 2 (Mus musculus) (UniProt Q8VCK6); assay: Agonist activity at mouse FFA2 receptor expressed in CHO cells assessed as inhibition of forskolin-induced cAMP production; format: functional, cell-based
T1 sequence (whole entry): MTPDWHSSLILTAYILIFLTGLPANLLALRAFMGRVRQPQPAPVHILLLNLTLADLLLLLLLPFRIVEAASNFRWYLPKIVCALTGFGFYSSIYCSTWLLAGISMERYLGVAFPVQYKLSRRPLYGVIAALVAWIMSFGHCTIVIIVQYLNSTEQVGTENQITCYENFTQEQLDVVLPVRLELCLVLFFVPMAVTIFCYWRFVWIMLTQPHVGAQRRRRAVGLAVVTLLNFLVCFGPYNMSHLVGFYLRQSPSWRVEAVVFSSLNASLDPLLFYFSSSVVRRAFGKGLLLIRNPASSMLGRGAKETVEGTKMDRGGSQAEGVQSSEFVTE
Procedure, shortened: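 Suspended cells, 10,000 per well, in Hank's balanced salt solution with 25 mM HEPES and 0.01% (w/v) BSA. Stimulated with forskolin (5 μM final) plus serially diluted test ligands, room temperature for 30 min. Antibody and lysis reagents then added, followed by overnight dark incubation with detection solution. Luminescence read (RLU). Efficacy expressed relative to acetate. Means of four experiments.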

[8] = Tmax in mouse at 5 mg/kg, po; format: ADME, organism-based; design: dose 5 mg/kg, route oral; conditions: in vivo
Mus musculus [9] = assay: Reduction in plasma free fatty acid level in overnight fasted FFA2 knockout C57BL/6 mouse at 3 mg/kg, ip after 15 mins; format: functional, organism-based; design: dose 3 mg/kg; procedure, shortened: as §2
Rattus norvegicus = assay: AUC in Sprague-Dawley rat at 0.5 mg/kg, iv; format: ADME, organism-based, Plasma; design: dose 0.5 mg/kg, route intravenous; conditions: in vivo; procedure, shortened: as §1
[10] = target: C-C chemokine receptor type 2 (Homo sapiens) (UniProt P41597); assay: Agonist activity at CCR2 up to 30 uM; format: functional
[11] = Mean residence time in mouse at 5 mg/kg, po; format: ADME, organism-based; design: dose 5 mg/kg, route oral; conditions: in vivo
[12] = Volume of distribution at steady state in Sprague-Dawley rat at 0.5 mg/kg, iv; format: ADME, organism-based; design: dose 0.5 mg/kg, route intravenous; conditions: in vivo, read-out: Vdss; procedure, shortened: as §1
[13] = target: T2, C-C chemokine receptor type 7 (Homo sapiens) (UniProt P32248); assay: Agonist activity at CCR7 up to 30 uM; format: functional
T2 sequence (whole entry): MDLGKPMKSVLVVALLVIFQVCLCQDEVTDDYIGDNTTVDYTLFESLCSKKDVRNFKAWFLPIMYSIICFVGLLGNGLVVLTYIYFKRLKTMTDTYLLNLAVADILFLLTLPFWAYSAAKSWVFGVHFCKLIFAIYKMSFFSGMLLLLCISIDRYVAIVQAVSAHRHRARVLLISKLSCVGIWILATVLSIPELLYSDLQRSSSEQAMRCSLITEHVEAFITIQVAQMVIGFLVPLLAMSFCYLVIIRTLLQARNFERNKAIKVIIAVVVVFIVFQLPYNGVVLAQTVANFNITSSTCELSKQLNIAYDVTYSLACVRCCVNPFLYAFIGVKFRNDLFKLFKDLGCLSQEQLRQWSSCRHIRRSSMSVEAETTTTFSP

3T3-L1 = assay: Inhibition of lipolysis in mouse 3T3L1 cells; format: functional, cell-based
Procedure, shortened: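 Lipolysis measured in 3T3L1 adipocytes across a concentration range of test compound. Sensitivity to pertussis toxin treatment also examined. Means of three experiments.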

[14] = target: Hydroxycarboxylic acid receptor 2 (Homo sapiens) (UniProt Q8TDS4); assay: Agonist activity at GPR109A up to 30 uM; format: functional
[15] = target: T3, C-X-C chemokine receptor type 3 (Homo sapiens) (UniProt P49682); assay: Agonist activity at CXCR3 up to 30 uM; format: functional
T3 sequence (whole entry): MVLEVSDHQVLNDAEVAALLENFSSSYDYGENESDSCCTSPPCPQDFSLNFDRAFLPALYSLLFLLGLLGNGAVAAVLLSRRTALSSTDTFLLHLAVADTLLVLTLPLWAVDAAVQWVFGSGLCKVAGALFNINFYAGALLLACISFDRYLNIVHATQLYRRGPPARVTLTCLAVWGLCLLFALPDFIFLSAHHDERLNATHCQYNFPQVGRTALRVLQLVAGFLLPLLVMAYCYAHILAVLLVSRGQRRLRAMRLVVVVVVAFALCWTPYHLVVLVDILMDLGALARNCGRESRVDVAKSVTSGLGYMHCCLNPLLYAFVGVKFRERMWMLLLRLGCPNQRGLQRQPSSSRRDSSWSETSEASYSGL

[16] = target: T4, Endothelin receptor type B (Homo sapiens) (UniProt P24530); assay: Agonist activity at ETBR up to 30 uM; format: functional
T4 sequence (whole entry): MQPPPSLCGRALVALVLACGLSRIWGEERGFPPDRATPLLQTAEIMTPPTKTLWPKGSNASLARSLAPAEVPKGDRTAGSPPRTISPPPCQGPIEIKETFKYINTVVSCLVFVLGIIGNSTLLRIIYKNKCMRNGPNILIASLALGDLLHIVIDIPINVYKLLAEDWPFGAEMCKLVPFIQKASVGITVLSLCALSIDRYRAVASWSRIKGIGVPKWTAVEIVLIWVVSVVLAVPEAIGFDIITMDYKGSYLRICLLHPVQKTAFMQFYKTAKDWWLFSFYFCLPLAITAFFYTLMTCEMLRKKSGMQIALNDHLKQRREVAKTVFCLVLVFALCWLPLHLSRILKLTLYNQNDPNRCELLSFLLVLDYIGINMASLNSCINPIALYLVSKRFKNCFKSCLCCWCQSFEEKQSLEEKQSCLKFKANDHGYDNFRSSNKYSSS

[17] = Cmax in mouse at 5 mg/kg, po; format: ADME, organism-based; design: dose 5 mg/kg, route oral; conditions: in vivo

Sequence of C-C chemokine receptor type 2 (Homo sapiens) (P41597 whole entry, looked up): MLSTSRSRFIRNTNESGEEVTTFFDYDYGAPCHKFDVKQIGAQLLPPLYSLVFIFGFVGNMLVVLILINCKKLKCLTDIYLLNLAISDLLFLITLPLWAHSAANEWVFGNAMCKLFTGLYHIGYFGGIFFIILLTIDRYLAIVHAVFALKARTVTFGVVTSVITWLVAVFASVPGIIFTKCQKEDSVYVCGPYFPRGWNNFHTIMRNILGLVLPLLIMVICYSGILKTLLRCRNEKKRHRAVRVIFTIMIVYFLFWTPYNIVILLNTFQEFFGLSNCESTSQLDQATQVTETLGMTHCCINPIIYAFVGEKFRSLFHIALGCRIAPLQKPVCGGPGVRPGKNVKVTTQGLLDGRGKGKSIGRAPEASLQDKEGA
Sequence of Free fatty acid receptor 1 (Homo sapiens) (O14842 whole entry): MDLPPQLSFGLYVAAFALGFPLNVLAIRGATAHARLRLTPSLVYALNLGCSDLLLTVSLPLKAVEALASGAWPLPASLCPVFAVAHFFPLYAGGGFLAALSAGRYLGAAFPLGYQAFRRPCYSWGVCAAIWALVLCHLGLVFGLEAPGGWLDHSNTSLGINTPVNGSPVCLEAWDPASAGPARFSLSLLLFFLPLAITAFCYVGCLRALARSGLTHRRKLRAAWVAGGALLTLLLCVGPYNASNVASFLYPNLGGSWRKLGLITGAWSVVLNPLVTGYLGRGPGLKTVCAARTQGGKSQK
Sequence of Growth hormone secretagogue receptor type 1 (Homo sapiens) (Q92847 whole entry): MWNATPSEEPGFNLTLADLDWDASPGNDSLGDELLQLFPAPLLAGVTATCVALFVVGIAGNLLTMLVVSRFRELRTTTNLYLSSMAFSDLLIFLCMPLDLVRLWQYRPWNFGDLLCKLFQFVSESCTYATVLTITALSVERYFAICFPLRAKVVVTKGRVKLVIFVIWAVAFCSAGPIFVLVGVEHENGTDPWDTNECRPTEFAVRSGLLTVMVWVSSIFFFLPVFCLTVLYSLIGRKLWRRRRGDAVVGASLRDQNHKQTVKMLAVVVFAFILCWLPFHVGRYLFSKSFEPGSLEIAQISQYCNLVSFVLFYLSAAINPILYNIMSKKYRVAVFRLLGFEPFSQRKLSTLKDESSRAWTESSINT
Sequence of Hydroxycarboxylic acid receptor 2 (Homo sapiens) (Q8TDS4 whole entry): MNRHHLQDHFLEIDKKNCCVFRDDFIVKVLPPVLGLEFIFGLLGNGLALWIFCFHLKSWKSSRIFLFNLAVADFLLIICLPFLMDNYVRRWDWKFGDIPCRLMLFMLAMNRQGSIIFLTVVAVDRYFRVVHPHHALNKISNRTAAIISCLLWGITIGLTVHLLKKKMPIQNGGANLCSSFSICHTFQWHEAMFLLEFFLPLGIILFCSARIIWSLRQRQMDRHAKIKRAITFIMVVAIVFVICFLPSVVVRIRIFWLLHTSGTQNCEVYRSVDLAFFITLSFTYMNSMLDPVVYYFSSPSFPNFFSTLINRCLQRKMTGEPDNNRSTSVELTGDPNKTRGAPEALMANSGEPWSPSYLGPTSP

With `CC(C)[C@H](C(=O)Nc1ncc(F)s1)c1ccc(Cl)cc1` the MRT [1] was 228 min, the AUC [2] was 62000 ng·h/mL and the Activity [3] was “inactive”. For the same compound, the Activity (Mus musculus [4]) was “Active”, the Activity [5] was “inactive” and the Activity (Mus musculus [6]) was “Active”. For the same compound, the Activity [7] was 0.7 µM, the Tmax [8] was 19.8 min and the Activity (Mus musculus [9]) was “inactive”. The AUC (Rattus norvegicus) was 194 ng·h/mL, the Activity [10] was “inactive” and the MRT [11] was 55.8 min. For the same compound, the Vd [12] was 9.8 L/kg, the Activity [13] was “inactive” and the inhibition (3T3-L1) was “Dose-dependent effect”. For the same compound, the Activity [14] was “inactive”, the Activity [15] was “inactive” and the Activity [16] was “inactive”. The Cmax [17] was 83 ng/mL.
